The source made the active and inactive calls. The calls are words filed in the database; no cut-off is given here.
What was measured:
[1] = tested on: A549; experiment: Upregulation of CST8 gene expression in human A549 cells at 21 nM after 12 hrs by microarray analysis relative to control; format: functional
Summary of the method: (§1)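 4 ×10^5 A549 cells seeded per 60 mm dish and treated 12 h with conjugate (21, 26, 34 or 100 nM) in medium; control medium contained 0.1% DMSO, with conjugates added as 0.1% DMSO solutions. Whole human genome (~25 000 genes) expression profiled by microarray against the DMSO control. A549 culture: RPMI-1640 with 10% heat-inactivated FBS, penicillin/streptomycin, 37 °C, 5% CO2.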

[2] = tested on: A549; experiment: Upregulation of BBC3 gene expression in human A549 cells at 21 nM after 12 hrs by microarray analysis relative to control; format: functional
Summary of the method: (§2)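 A549 cells (RPMI-1640, 10% heat-inactivated FBS, penicillin/streptomycin, 37 °C, 5% CO2) seeded at 4 × 10^5 per 60 mm dish. Exposed 12 h to conjugate at 21, 26, 34 or 100 nM in medium with 0.1% DMSO, against 0.1% DMSO control. Whole-genome (~25 000 genes) expression profiled by microarray.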

[3] = tested on: Nucleic Acid; experiment: Induction of calf thymus DNA cleavage at 10 to 25 nM after 12 h by PAGE analysis; format: nucleic-acid assay; conditions: in the assay text read “208-bp PCR fragment DNA” for “calf thymus DNA”
Summary of the method: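 5′-Texas Red-labeled 208 bp PCR fragments alkylated in 5.0 mM sodium phosphate (pH 7.0) with 10% DMF, room temperature, 12 h. Quenched with calf thymus DNA and heated 95 °C for 5 min under neutral conditions. Recovered DNA in formamide loading dye, heated 95 °C 20 min, then run on 6% denaturing polyacrylamide gel with 6.0 M urea at 1.5 kV, 40 °C.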

[4] = tested on: A549; experiment: Upregulation of BTNL3 gene expression in human A549 cells at 21 nM after 12 hrs by microarray analysis relative to control; format: functional; summary of the method: as §1
[5] = tested on: A549; experiment: Downregulation of Q5VY43 gene expression in human A549 cells at 21 nM after 12 hrs by microarray analysis relative to control; format: functional; summary of the method: as §2
[6] = tested on: A549; experiment: Downregulation of SLC4A4 gene expression in human A549 cells at 21 nM after 12 hrs by microarray analysis relative to control; format: functional; summary of the method: as §2
[7] = tested on: A549; experiment: Downregulation of FHIT gene expression in human A549 cells at 21 nM after 12 hrs by microarray analysis relative to control; format: functional
Summary of the method: (§3)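 A549 cells, 4 × 10^5 per 60 mm dish, were exposed to conjugate for 12 h in medium with 0.1% DMSO; vehicle control was 0.1% DMSO. Whole human genome (~25 000 genes) expression was profiled by microarray and expression compared with the control.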

[8] = tested on: A549; experiment: Upregulation of HCK gene expression in human A549 cells at 21 nM after 12 hrs by microarray analysis relative to control; format: functional; summary of the method: as §1
[9] = tested on: A549; experiment: Downregulation of SUPT3H gene expression in human A549 cells at 21 nM after 12 hrs by microarray analysis relative to control; format: functional; summary of the method: as §2
[10] = Cytotoxicity against human EBC1 cells assessed as cell growth inhibition after 48 hrs by microplate reader analysis; format: functional, cell-based; conditions: EBC-1, 48 h
Summary of the method: (§4)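 Medium was RPMI-1640 for EBC-1, A549 and DU145, and DMEM for PC-3, SK-N-SH and K562. Both media had 10% heat-inactivated FBS plus penicillin/streptomycin; cells were kept at 37 °C, 5% CO2. Cells were seeded at 5000/well and given compound from DMSO stock (final 0.1% DMSO) for 48 h. Viability was read by WST-8 colorimetry, absorbance at 450 and 600 nm, and IC50 determined.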

[11] = tested on: K562; experiment: Cytotoxicity against human K562 cells assessed as cell growth inhibition after 48 hrs by microplate reader analysis; format: functional, cell-based; conditions: K562, 48 h; summary of the method: as §4
[12] = tested on: A549; experiment: Downregulation of FMN2 gene expression in human A549 cells at 21 nM after 12 hrs by microarray analysis relative to control; format: functional; summary of the method: as §3
[13] = tested on: A549; experiment: Downregulation of CPNE4 gene expression in human A549 cells at 21 nM after 12 hrs by microarray analysis relative to control; format: functional; summary of the method: as §3
[14] = tested on: A549; experiment: Upregulation of FDXR gene expression in human A549 cells at 21 nM after 12 hrs by microarray analysis relative to control; format: functional; summary of the method: as §1
[15] = tested on: PC-3; experiment: Cytotoxicity against human PC3 cells assessed as cell growth inhibition after 48 hrs by microplate reader analysis; format: functional, cell-based; conditions: PC-3, 48 h; summary of the method: as §4
[16] = tested on: A549; experiment: Upregulation of Q6NTF7 gene expression in human A549 cells at 21 nM after 12 hrs by microarray analysis relative to control; format: functional; summary of the method: as §1
[17] = tested on: A549; experiment: Downregulation of SLC25A21 gene expression in human A549 cells at 21 nM after 12 hrs by microarray analysis relative to control; format: functional; summary of the method: as §2
[18] = tested on: A549; experiment: Upregulation of MDM2 gene expression in human A549 cells at 21 nM after 12 hrs by microarray analysis relative to control; format: functional; summary of the method: as §1
[19] = tested on: DU-145; experiment: Cytotoxicity against human DU145 cells assessed as cell growth inhibition after 48 hrs by microplate reader analysis; format: functional, cell-based; conditions: DU-145, 48 h; summary of the method: as §4
[20] = tested on: A549; experiment: Upregulation of BTG2 gene expression in human A549 cells at 21 nM after 12 hrs by microarray analysis relative to control; format: functional; summary of the method: as §1
[21] = tested on: A549; experiment: Downregulation of NP_060463.1 gene expression in human A549 cells at 21 nM after 12 hrs by microarray analysis relative to control; format: functional; summary of the method: as §3
[22] = tested on: A549; experiment: Cytotoxicity against human A549 cells assessed as cell growth inhibition after 48 hrs by microplate reader analysis; format: functional, cell-based; conditions: A549, 48 h; summary of the method: as §4
[23] = tested on: A549; experiment: Upregulation of HES2 gene expression in human A549 cells at 21 nM after 12 hrs by microarray analysis relative to control; format: functional; summary of the method: as §1
[24] = tested on: A549; experiment: Downregulation of PTPRK gene expression in human A549 cells at 21 nM after 12 hrs by microarray analysis relative to control; format: functional; summary of the method: as §2
[25] = tested on: A549; experiment: Downregulation of NBEA gene expression in human A549 cells at 21 nM after 12 hrs by microarray analysis relative to control; format: functional; summary of the method: as §3
[26] = tested on: A549; experiment: Upregulation of CDKN1A gene expression in human A549 cells at 21 nM after 12 hrs by microarray analysis relative to control; format: functional; summary of the method: as §1
[27] = tested on: A549; experiment: Downregulation of HECW2 gene expression in human A549 cells at 21 nM after 12 hrs by microarray analysis relative to control; format: functional; summary of the method: as §3
[28] = tested on: A549; experiment: Downregulation of SMYD3 gene expression in human A549 cells at 21 nM after 12 hrs by microarray analysis relative to control; format: functional; summary of the method: as §2
[29] = tested on: A549; experiment: Downregulation of Q8N570_HUMAN gene expression in human A549 cells at 21 nM after 12 hrs by microarray analysis relative to control; format: functional; summary of the method: as §2
[30] = tested on: A549; experiment: Downregulation of RABGAP1L gene expression in human A549 cells at 21 nM after 12 hrs by microarray analysis relative to control; format: functional; summary of the method: as §2
[31] = tested on: A549; experiment: Downregulation of RS29_HUMAN gene expression in human A549 cells at 21 nM after 12 hrs by microarray analysis relative to control; format: functional; summary of the method: as §2
[32] = tested on: SK-N-SH; experiment: Cytotoxicity against human SK-N-SH cells assessed as cell growth inhibition after 48 hrs by microplate reader analysis; format: functional, cell-based; summary of the method: as §4
[33] = tested on: A549; experiment: Downregulation of Q8NCR4 gene expression in human A549 cells at 21 nM after 12 hrs by microarray analysis relative to control; format: functional; summary of the method: as §2
[34] = tested on: A549; experiment: Downregulation of NP_115632.1 gene expression in human A549 cells at 21 nM after 12 hrs by microarray analysis relative to control; format: functional; summary of the method: as §3
[35] = tested on: A549; experiment: Downregulation of GABRA3 gene expression in human A549 cells at 21 nM after 12 hrs by microarray analysis relative to control; format: functional; summary of the method: as §3
[36] = tested on: A549; experiment: Downregulation of MBD3L1 gene expression in human A549 cells at 21 nM after 12 hrs by microarray analysis relative to control; format: functional; summary of the method: as §3
[37] = tested on: A549; experiment: Downregulation of ACTG gene expression in human A549 cells at 21 nM after 12 hrs by microarray analysis relative to control; format: functional; summary of the method: as §3

CC(=O)Nc1cc(C(=O)Nc2cn(C)c(C(=O)NCCC(=O)Nc3cn(C)c(C(=O)Nc4cc(C(=O)NCCCC(=O)Nc5cc(C(=O)Nc6cc(C(=O)Nc7cc(C(=O)Nc8ccc9[nH]c(C(=O)N%10CC(CCl)c%11c%10cc(O)c%10ccccc%11%10)cc9c8)n(C)c7)n(C)c6)n(C)c5)n(C)c4)n3)n2)n(C)c1 (racemic)
fold change (FC) [1]: 5.3
fold change (FC) [2]: 5.7
Activity [3]: Active
fold change (FC) [4]: 2
fold change (FC) [5]: 0.354
fold change (FC) [6]: 0.278
fold change (FC) [7]: 0.253
fold change (FC) [8]: 4.3
fold change (FC) [9]: 0.268
IC50 [10]: 33.9 nM
IC50 [11]: 7.76 nM
fold change (FC) [12]: 0.344
fold change (FC) [13]: 0.314
fold change (FC) [14]: 2
IC50 [15]: 6.03 nM
fold change (FC) [16]: 7
fold change (FC) [17]: 0.354
fold change (FC) [18]: 5.4
IC50 [19]: 3.31 nM
fold change (FC) [20]: 6.7
fold change (FC) [21]: 0.303
IC50 [22]: 21.4 nM
fold change (FC) [23]: 10.6
fold change (FC) [24]: 0.334
fold change (FC) [25]: 0.274
fold change (FC) [26]: 5.2
fold change (FC) [27]: 0.346
fold change (FC) [28]: 0.345
fold change (FC) [29]: 0.228
fold change (FC) [30]: 0.132
fold change (FC) [31]: 0.234
IC50 [32]: 15.1 nM
fold change (FC) [33]: 0.348
fold change (FC) [34]: 0.154
fold change (FC) [35]: 0.343
fold change (FC) [36]: 0.294
fold change (FC) [37]: 0.345

Source: ChEMBL document CHEMBL2169747, “Synthesis and biological properties of highly sequence-specific-alkylating N-methylpyrrole-N-methylimidazole polyamide conjugates” (J Med Chem, 2012)
